Values after ≈ are worked out from the molar mass of the structure shown.
Columns and labels:
[1] = test system: Streptococcus pneumoniae; experiment: Antibacterial activity against Streptococcus pneumoniae 1001 after 18 to 24 hrs by agar dilution method; assay type: functional
In short: (§1)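 Agar dilution on Petri dishes, each inoculated with 10⁴ cfu of the strain and incubated at 35 °C for 18–24 h. MIC read as the lowest compound concentration giving no visible growth on the plate.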

[2] = test system: Pseudomonas aeruginosa; experiment: Antibacterial activity against Pseudomonas aeruginosa ATCC 27853 after 18 to 24 hrs by agar dilution method; assay type: functional; in short: as §1
[3] = test system: Streptococcus pyogenes; experiment: Antibacterial activity against Streptococcus hemolyticus 1002 after 18 to 24 hrs by agar dilution method; assay type: functional; in short: as §1
[4] = test system: Staphylococcus aureus; experiment: Antibacterial activity against methicillin-resistant Staphylococcus aureus 10-05 after 18 to 24 hrs by agar dilution method; assay type: functional
In short: (§2)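 Agar dilution on Petri dishes, each inoculated with 10⁴ cfu. Plates incubated at 35 °C for 18–24 h. MIC taken as the lowest test-compound concentration giving no visible growth on the plate. Reference drugs gemifloxacin, ciprofloxacin and levofloxacin run alongside for comparison.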

[5] = test system: Klebsiella pneumoniae; experiment: Antibacterial activity against Klebsiella pneumoniae 10-1 after 18 to 24 hrs by agar dilution method; assay type: functional; in short: as §1
[6] = Cytotoxicity against african green monkey Vero cells after 24 hrs; assay type: cell-based; conditions: chlorocebus sabaeus
In short: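 Vero cells exposed to graded compound concentrations for 24 h, then viability assessed; CC₅₀ derived from the viability data.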

[7] = test system: Staphylococcus epidermidis; experiment: Antibacterial activity against methicillin-resistant Staphylococcus epidermidis 10-5 after 18 to 24 hrs by agar dilution method; assay type: functional; in short: as §2
[8] = test system: Escherichia coli; experiment: Antibacterial activity against Escherichia coli 10-02 after 18 to 24 hrs by agar dilution method; assay type: functional; in short: as §1
[9] = test system: Staphylococcus epidermidis; experiment: Antibacterial activity against methicillin-sensitive Staphylococcus epidermidis 10-4 after 18 to 24 hrs by agar dilution method; assay type: functional; in short: as §1
[10] = test system: Pseudomonas aeruginosa; experiment: Antibacterial activity against Pseudomonas aeruginosa 10-1 after 18 to 24 hrs by agar dilution method; assay type: functional; in short: as §1
[11] = test system: Staphylococcus aureus; experiment: Antibacterial activity against methicillin-sensitive Staphylococcus aureus 10-04 after 18 to 24 hrs by agar dilution method; assay type: functional; in short: as §1
[12] = test system: Staphylococcus aureus; experiment: Antibacterial activity against Staphylococcus aureus ATCC 25923 after 18 to 24 hrs by agar dilution method; assay type: functional; in short: as §1
[13] = test system: Escherichia coli; experiment: Antibacterial activity against Escherichia coli ATCC 25922 after 18 to 24 hrs by agar dilution method; assay type: functional; in short: as §1
[14] = test system: Staphylococcus aureus; experiment: Ratio of compound MIC to CPFX MIC for methicillin-sensitive Staphylococcus aureus 10-04; assay type: functional
[15] = test system: Staphylococcus aureus; experiment: Ratio of compound MIC to LVFX MIC for methicillin-sensitive Staphylococcus aureus 10-04; assay type: functional
[16] = test system: Staphylococcus aureus; experiment: Ratio of compound MIC to GMFX MIC for methicillin-sensitive Staphylococcus aureus 10-04; assay type: functional

SMILES | MIC [1] [µg/mL] | MIC [2] [µg/mL] | MIC [3] [µg/mL] | MIC [4] [µg/mL] | MIC [5] [µg/mL] | CC50 at 24 h [6] [µM] | MIC [7] [µg/mL] | MIC [8] [µg/mL] | MIC [9] [µg/mL] | MIC [10] [µg/mL] | MIC [11] [µg/mL] | MIC [12] [µg/mL] | MIC [13] [µg/mL] | Ratio [14] | Ratio [15] | Ratio [16]
CO/N=C1\CC(N)CN(c2nc3c(cc2F)c(=O)c(C(=O)O)cn3C2CC2)C1 (stereo unspecified) | 4 (≈ 10.3 µM) | 128 (≈ 329 µM) | 128 (≈ 329 µM) | 128 (≈ 329 µM) | 128 (≈ 329 µM) | 822 | 16 (≈ 41.1 µM) | 0.25 (≈ 0.642 µM) | 2 (≈ 5.14 µM) | 128 (≈ 329 µM) | 8 (≈ 20.5 µM) | 4 (≈ 10.3 µM) | 0.25 (≈ 0.642 µM) |  |  | 
CCO/N=C1\CC(N)CN(c2nc3c(cc2F)c(=O)c(C(=O)O)cn3C2CC2)C1 (stereo unspecified) | 4 (≈ 9.92 µM) | 128 (≈ 317 µM) | 128 (≈ 317 µM) | 16 (≈ 39.7 µM) | 128 (≈ 317 µM) | 967 | 8 (≈ 19.8 µM) | 0.5 (≈ 1.24 µM) | 4 (≈ 9.92 µM) | 128 (≈ 317 µM) | 2 (≈ 4.96 µM) | 4 (≈ 9.92 µM) | 0.25 (≈ 0.62 µM) |  |  | 
CNC1C/C(=N\OC)CN(c2nc3c(cc2F)c(=O)c(C(=O)O)cn3C2CC2)C1 (stereo unspecified) | 4 (≈ 9.92 µM) | 128 (≈ 317 µM) | > 128 | 128 (≈ 317 µM) | > 128 | 645 | 16 (≈ 39.7 µM) | 0.25 (≈ 0.62 µM) | 2 (≈ 4.96 µM) | > 128 | 4 (≈ 9.92 µM) | 0.5 (≈ 1.24 µM) | 0.25 (≈ 0.62 µM) |  |  | 
CCO/N=C1\CC(NC)CN(c2nc3c(cc2F)c(=O)c(C(=O)O)cn3C2CC2)C1 (stereo unspecified) | 4 (≈ 9.58 µM) | 128 (≈ 307 µM) | > 128 | 8 (≈ 19.2 µM) | > 128 | 731 | 16 (≈ 38.3 µM) | 0.25 (≈ 0.599 µM) | 8 (≈ 19.2 µM) | > 128 | 4 (≈ 9.58 µM) | 2 (≈ 4.79 µM) | 0.25 (≈ 0.599 µM) |  |  | 
CO/N=C1\CC(N)CN(c2c(F)cc3c(=O)c(C(=O)O)cn(C4CC4)c3c2F)C1 (stereo unspecified) | 0.25 (≈ 0.615 µM) | 128 (≈ 315 µM) | 128 (≈ 315 µM) | 8 (≈ 19.7 µM) | 128 (≈ 315 µM) | 739 | 8 (≈ 19.7 µM) | 0.25 (≈ 0.615 µM) | 4 (≈ 9.84 µM) | 128 (≈ 315 µM) | 0.5 (≈ 1.23 µM) | 0.25 (≈ 0.615 µM) | 0.25 (≈ 0.615 µM) | 4 | 4 | 4
CO/N=C1\CC(N)CN(c2c(F)cc3c(=O)c(C(=O)O)cn(C4CC4)c3c2OC(F)F)C1 (stereo unspecified) | 4 (≈ 8.8 µM) | 128 (≈ 282 µM) | > 128 | 128 (≈ 282 µM) | > 128 | 667 | 8 (≈ 17.6 µM) | 0.25 (≈ 0.55 µM) | 2 (≈ 4.4 µM) | > 128 | 8 (≈ 17.6 µM) | 2 (≈ 4.4 µM) | 0.25 (≈ 0.55 µM) |  |  | 
CO/N=C1\CC(N)CN(c2c(F)cc3c(=O)c(C(=O)O)cn4c3c2OC[C@@H]4C)C1 (stereo partly specified) | 0.5 (≈ 1.24 µM) | 8 (≈ 19.8 µM) | 64 (≈ 158 µM) | 128 (≈ 317 µM) | 64 (≈ 158 µM) | 1000 | 8 (≈ 19.8 µM) | 0.5 (≈ 1.24 µM) | 4 (≈ 9.89 µM) | 64 (≈ 158 µM) | 2 (≈ 4.95 µM) | 0.5 (≈ 1.24 µM) | 0.25 (≈ 0.618 µM) |  |  | 
CO/N=C1\CC(N)CN(c2cc3c(cc2F)c(=O)c(C(=O)O)cn3C2CC2)C1 (stereo unspecified) | 4 (≈ 10.3 µM) | 2 (≈ 5.15 µM) | 128 (≈ 330 µM) | 64 (≈ 165 µM) | 64 (≈ 165 µM) | 593 | 16 (≈ 41.2 µM) | 0.25 (≈ 0.644 µM) | 8 (≈ 20.6 µM) | > 128 | 4 (≈ 10.3 µM) | 0.5 (≈ 1.29 µM) | 0.25 (≈ 0.644 µM) |  |  | 
CCn1cc(C(=O)O)c(=O)c2cc(F)c(N3C/C(=N/OC)CC(N)C3)c(F)c21 (stereo unspecified) | 0.5 (≈ 1.27 µM) | 8 (≈ 20.3 µM) | 128 (≈ 325 µM) | 32 (≈ 81.1 µM) | > 128 | 913 | 16 (≈ 40.6 µM) | 0.25 (≈ 0.634 µM) | 16 (≈ 40.6 µM) | > 128 | 0.25 (≈ 0.634 µM) | 0.25 (≈ 0.634 µM) | 0.25 (≈ 0.634 µM) | 4 | 4 | 
O=C(O)c1cn(C2CC2)c2cc(N3CCNCC3)c(F)cc2c1=O [CIPROFLOXACIN] | 0.03 (≈ 0.0905 µM) | 32 (≈ 96.6 µM) | 64 (≈ 193 µM) | 64 (≈ 193 µM) | 32 (≈ 96.6 µM) |  | 16 (≈ 48.3 µM) |  | 1 (≈ 3.02 µM) | 1 (≈ 3.02 µM) |  | 0.25 (≈ 0.754 µM) |  |  |  | 
CO/N=C1\CN(c2nc3c(cc2F)c(=O)c(C(=O)O)cn3C2CC2)CC1CN (stereo unspecified) [GEMIFLOXACIN] | 0.008 (≈ 0.0205 µM) | 2 (≈ 5.14 µM) | 8 (≈ 20.5 µM) | 4 (≈ 10.3 µM) | 32 (≈ 82.2 µM) |  | 8 (≈ 20.5 µM) | 0.06 (≈ 0.154 µM) | 0.25 (≈ 0.642 µM) | 1 (≈ 2.57 µM) | 2 (≈ 5.14 µM) | 0.008 (≈ 0.0205 µM) | 0.015 (≈ 0.0385 µM) |  |  | 
C[C@H]1COc2c(N3CCN(C)CC3)c(F)cc3c(=O)c(C(=O)O)cn1c23.C[C@H]1COc2c(N3CCN(C)CC3)c(F)cc3c(=O)c(C(=O)O)cn1c23.O [LEVOFLOXACIN] | 0.015 |  | 32 | 32 | 32 |  | 8 |  | 2 |  | 8 | 0.125 |  |  |  | 

Source: ChEMBL document CHEMBL1667809, “Synthesis and in vitro antibacterial activity of 7-(3-alkoxyimino-5-amino/methylaminopiperidin-1-yl)fluoroquinolone derivatives” (Bioorg Med Chem Lett, 2011)
